Source: ChEMBL document CHEMBL4049449, “Discovery of a Novel Class of Survival Motor Neuron 2 Splicing Modifiers for the Treatment of Spinal Muscular Atrophy” (J Med Chem, 2017)
Calls of active or inactive are those of the source. No cut-off for these calls is given here.

Columns and labels:
Homo sapiens [1] = species on record: Homo sapiens; assay: Modulation of patient derived full length SMN2 pre mRNA splicing assessed as inclusion of exon 7
Homo sapiens [2] = species on record: Homo sapiens; assay: Modulation of patient derived full length SMN2 pre mRNA splicing assessed as restoration of functional SMN2 to protein level
Mus musculus [3] = assay: Induction of SMN protein levels in neonatal delta7 FVB mouse brain at 0.3 mg/kg, ip qd administered from postnatal day 3 to day 9 measured 1 hr post last dose by HTRF assay relative to control; format: functional
Mus musculus [4] = assay: Induction of SMN protein levels in neonatal delta7 FVB mouse brain at 3 mg/kg, ip qd administered from postnatal day 3 to day 9 measured 1 hr post last dose by HTRF assay relative to control; format: functional
[5] = Total AUC in wild type FVB mouse plasma at 10 mg/kg, po qd for 10 days by LC-MS/MS analysis; format: ADME, organism-based; design: dose 10 mg/kg, route oral, time AUCmax
Mus musculus [6] = assay: Induction of SMN protein levels in C/C-Allele SMA FVB mouse brain at 10 mg/kg, po qd for 10 days measured 1 hr post last dose by HTRF assay relative to control; format: functional
Summary of the method: (§1)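 Adult C/C-allele SMA mice dosed orally once daily for 10 days at 1, 3 or 10 mg/kg. SMN protein in brain and quadriceps was expressed as % increase over vehicle-treated animals.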

Mus musculus [7] = assay: Induction of SMN protein levels in C/C-Allele SMA FVB mouse brain at 3 mg/kg, po qd for 10 days measured 1 hr post last dose by HTRF assay relative to control; format: functional; summary of the method: as §1
Mus musculus [8] = assay: Induction of SMN protein levels in C/C-Allele SMA FVB mouse brain at 1 mg/kg, po qd for 10 days measured 1 hr post last dose by HTRF assay relative to control; format: functional; summary of the method: as §1
Mus musculus [9] = assay: Induction of SMN protein levels in neonatal delta7 FVB mouse brain at 1 mg/kg, ip qd administered from postnatal day 3 to day 9 measured 1 hr post last dose by HTRF assay relative to control; format: functional
[10] = Total AUC in neonatal wild type FVB mouse plasma at 3 mg/kg, ip qd for 10 days by LC-MS/MS analysis; format: ADME, organism-based; design: dose 3 mg/kg, route intraperitoneal, time AUCmax
Summary of the method: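 Plasma AUC determined in a satellite group of neonatal (P10) wild-type mice dosed ip. Free AUC was calculated using the free fraction measured in serum from adult mice.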

Salmonella typhimurium [11] = assay: Genotoxicity in Salmonella typhimurium TA98 in presence of rat liver S9 fraction by Ames test; format: toxicity; conditions: salmonella enterica subsp. enterica serovar typhimurium
Summary of the method: (§2)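 Ames plate incorporation: strains grown overnight at 37 °C in nutrient broth (TA102 with 0.3 μg/mL tetracycline). Compound at 20–2000 μg/plate in top agar with histidine/biotin, plus rat liver S9 mix (NADP, glucose 6-phosphate, KCl, MgCl2, pH 7.4 phosphate). Vogel–Bonner plates incubated 37 °C, 2 days; colonies counted by image analysis. Positive: dose-dependent ≥2-fold (TA1535, TA98) or ≥1.5-fold (TA97, TA100, TA102) rise over background.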

Salmonella typhimurium [12] = assay: Genotoxicity in Salmonella typhimurium TA100 in presence of rat liver S9 fraction by Ames test; format: toxicity; conditions: salmonella enterica subsp. enterica serovar typhimurium; summary of the method: as §2
Salmonella typhimurium [13] = assay: Genotoxicity in Salmonella typhimurium TA1535 in presence of rat liver S9 fraction by Ames test; format: toxicity; conditions: salmonella enterica subsp. enterica serovar typhimurium; summary of the method: as §2
Salmonella typhimurium [14] = assay: Genotoxicity in Salmonella typhimurium TA102 in presence of rat liver S9 fraction by Ames test; format: toxicity; conditions: salmonella enterica subsp. enterica serovar typhimurium; summary of the method: as §2
Salmonella typhimurium [15] = assay: Genotoxicity in Salmonella typhimurium TA97 in presence of rat liver S9 fraction by Ames test; format: toxicity; conditions: salmonella enterica subsp. enterica serovar typhimurium; summary of the method: as §2

Row | SMILES | EC1.5 (Homo sapiens [1]) | EC1.5 (Homo sapiens [2]) | other results
1 | COc1nc(N2CCNCC2)ccc1C(=O)Nc1cn2cc(C)nc2cn1 | 129 nM | 555 nM | 
2 | Cc1cn2cc(/C=C/c3ccc(N4CCNCC4)cc3)nc2c(C)n1 | 4410 nM | 8420 nM | 
3 | Cc1cn2cc(C(=O)Nc3ccc(C4CCN(C)CC4)cc3)nc2c(C)n1 | inactive | inactive | 
4 | Cc1cn2cc(CCc3ccc(N4CCNCC4)cc3)nc2c(C)n1 | inactive | inactive | 
5 | Cc1cn2cc(-c3ccc4c(c3)OC(=O)N(C3CCNCC3)C4)nc2c(C)n1 | 4700 nM | inactive | 
6 | Cc1cn2cc(NC(=O)c3ccc(N4CCN(C)CC4)cn3)nc2c(C)n1 |  | 1520 nM | 
7 | Cc1cn2cc(-c3ccc(NC(=O)N4CCN(C)CC4)cc3)nc2c(C)n1 | inactive | inactive | 
8 | CC[C@H]1CN(c2ccc(C(=O)Nc3cn4cc(C)nc4cn3)c(F)c2)CCN1 | 12 nM | 246 nM | Activity (Mus musculus [3]): 26%; Activity (Mus musculus [4]): 100%; AUC at 240 h [5]: 27100 ng·h/mL; Activity (Mus musculus [6]): 260%; Activity (Mus musculus [7]): 81%; Activity (Mus musculus [8]): 22%; Activity (Mus musculus [9]): 53%; AUC at 240 h [10]: 4450 ng·h/mL
9 | Cc1cn2cc(C(=O)Nc3ccc(N4CCN(C)CC4)cc3)nc2c(C)n1 | inactive | inactive | 
10 | Cc1cn2cc(N(C)C(=O)c3ccc(N4CCN(C)CC4)cc3)nc2c(C)n1 | inactive | inactive | 
11 | Cc1cn2cc(NC(=O)c3ccc(N4CCNC(C)C4)c(F)c3F)ncc2n1 (stereo not given) | 165 nM | 603 nM | 
12 | Cc1cn2nc(NC(=O)c3ccc(N4CCNC(C)C4)cc3F)nc2c(C)n1 (stereo not given) | inactive | inactive | Activity (Salmonella typhimurium [11]): Non-Toxic; Activity (Salmonella typhimurium [12]): Non-Toxic; Activity (Salmonella typhimurium [13]): Non-Toxic; Activity (Salmonella typhimurium [14]): Non-Toxic; Activity (Salmonella typhimurium [15]): Non-Toxic
13 | Cc1cn2cc(-c3ccc4c(c3)CCN(C3CCNCC3)C4=O)nc2c(C)n1 | 530 nM | inactive | 
14 | COc1cc(N2CCNC(C)C2)ccc1C(=O)Nc1cn2cc(C)nc2cn1 (stereo not given) | 58 nM | 206 nM | 
15 | Cc1cn2cc(NC(=O)c3ccc(N4CCNCC4)cc3)nc2c(C)n1 |  | 775 nM | 
16 | Cc1cn2cc(NC(=O)c3ccc(N4CCNC(C(C)C)C4)cc3F)ncc2n1 (stereo not given) | 106 nM | 265 nM | 
17 | Cc1cn2cc(NC(=O)c3c(F)cc(N4CCNCC4)cc3Cl)ncc2n1 | 2030 nM | 8760 nM | 
18 | CC[C@@H]1CN(c2ccc(C(=O)Nc3cn4cc(C)nc4cn3)c(F)c2)CCN1 | 29 nM | 158 nM | Activity (Mus musculus [3]): 0%; Activity (Mus musculus [4]): 117%; AUC at 240 h [5]: 19000 ng·h/mL; Activity (Mus musculus [6]): 217%; Activity (Mus musculus [7]): 45%; Activity (Mus musculus [8]): 19%; Activity (Mus musculus [9]): 66%; AUC at 240 h [10]: 3730 ng·h/mL
19 | Cc1cn2cc(COc3ccc(N4CCNCC4)cc3)nc2c(C)n1 | inactive | inactive | 

Row | SMILES | EC1.5 (Homo sapiens [1]) | EC1.5 (Homo sapiens [2]) | other results
20 | Cc1cn2cc(NC(=O)c3ccc(C4CCNCC4)cc3)nc2c(C)n1 | 820 nM | 3800 nM | 
21 | Cc1cn2cc(NC(=O)c3ccc(N4CCC(N5CCCC5)C4)cc3F)nc2c(C)n1 (stereo not given) | 29 nM | 86 nM | 
22 | Cc1cn2cc(-c3ccc(C(=O)NC4CCN(C)CC4)cc3)nc2c(C)n1 | inactive | inactive | 
23 | Cc1cn2cc(NC(=O)c3ccc(N4CCNCC4)cc3)ncc2n1 | 1040 nM | 2250 nM | 
24 | Cc1cn2cc(NC(=O)c3ccc(N4CCNCC4)cc3F)ncc2n1 | 37 nM | 87 nM | Activity (Salmonella typhimurium [11]): Non-Toxic; Activity (Salmonella typhimurium [12]): Non-Toxic; Activity (Salmonella typhimurium [13]): Non-Toxic; Activity (Salmonella typhimurium [14]): Non-Toxic; Activity (Salmonella typhimurium [15]): Non-Toxic
25 | Cc1cn2cc(C#Cc3ccc(N4CCN(C)CC4)cc3)nc2c(C)n1 | inactive | inactive | 
26 | Cc1cn2cc(-c3cc4ccc(N5CCN(C)CC5)cc4c(=O)o3)nc2c(C)n1 | 25 nM |  | Activity (Salmonella typhimurium [11]): Toxic; Activity (Salmonella typhimurium [12]): Toxic; Activity (Salmonella typhimurium [13]): Toxic; Activity (Salmonella typhimurium [14]): Toxic; Activity (Salmonella typhimurium [15]): Toxic
27 | Cc1cn2cc(NC(=O)c3ccc(N4CCNC(C)(C)C4)cc3F)ncc2n1 | 31 nM | 504 nM | 
28 | CCN1CCN(c2ccc3cc(-c4cn5cc(C)nc(C)c5n4)c(=O)oc3c2)C[C@@H]1C |  |  | Activity (Salmonella typhimurium [11]): Toxic; Activity (Salmonella typhimurium [12]): Toxic; Activity (Salmonella typhimurium [13]): Toxic; Activity (Salmonella typhimurium [14]): Toxic; Activity (Salmonella typhimurium [15]): Toxic
29 | Cc1cn2cc(NC(=O)c3ccc(N4CCNCC4)cc3F)cc(F)c2n1 | 11 nM | 27 nM | Activity (Salmonella typhimurium [11]): Toxic; Activity (Salmonella typhimurium [12]): Toxic; Activity (Salmonella typhimurium [13]): Toxic; Activity (Salmonella typhimurium [14]): Toxic; Activity (Salmonella typhimurium [15]): Toxic
30 | Cc1cn2cc(NC(=O)c3ccc(N4CCNC(C)C4)cc3F)c(C)cc2n1 (stereo not given) | 40 nM | 152 nM | Activity (Salmonella typhimurium [11]): Non-Toxic; Activity (Salmonella typhimurium [12]): Non-Toxic; Activity (Salmonella typhimurium [13]): Non-Toxic; Activity (Salmonella typhimurium [14]): Non-Toxic; Activity (Salmonella typhimurium [15]): Non-Toxic
31 | Cc1cn2cc(NC(=O)c3ccc(N4CCN[C@H](C)C4)cc3F)ncc2n1 | 15 nM | 122 nM | 
32 | Cc1cn2cc(NC(=O)c3ccc(N4CCN(N5CCCC5)CC4)cc3F)nc2c(C)n1 | 100 nM | 200 nM | 
33 | Cc1cn2cc(NC(=O)c3cc(F)c(N4CCNC(C)C4)cc3F)ncc2n1 (stereo not given) | 85 nM | 495 nM | 
34 | Cc1cn2cc(NC(=O)c3ccc(C4CCN(C)C4)cc3F)nc2c(C)n1 (stereo not given) | 91 nM | 176 nM | 
35 | Cc1cn2cc(-c3ccc(NC(=O)C4CCN(C)CC4)cc3)nc2c(C)n1 | inactive | inactive | 
36 | Cc1cn2cc(NC(=O)c3ccc(N4CCN(C)CC4)cc3F)nc2c(C)n1 | 232 nM | 560 nM | 
37 | Cc1nc2c(F)cc(NC(=O)c3ccc(N4CCNCC4)cc3F)cc2o1 | 39 nM | 116 nM | Activity (Salmonella typhimurium [11]): Non-Toxic; Activity (Salmonella typhimurium [12]): Non-Toxic; Activity (Salmonella typhimurium [13]): Non-Toxic; Activity (Salmonella typhimurium [14]): Non-Toxic; Activity (Salmonella typhimurium [15]): Non-Toxic
